RGS4 block: RGS4 inhibitors, primary screen, cell-based, HEK293 M3R inducible RGS4, calcium flux | Regulator of G-protein signaling 4 (Homo sapiens), P49798 | Fluo-4 calcium flux; hits give high values; triggered by carbachol at its EC20 | B-score at 10 µM | 310,000 tested, 0.45% active;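 active means B-score, a plate-corrected calcium signal, over three deviations above library mean, with baseline fluorescence within five deviations of library mean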;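 further: RGS4 expression induced by doxycycline in cells with stable M3 receptor; B-score is computed from the integrated fluorescence ratio over baseline after carbachol; higher B-score means a larger calcium signal and so more RGS4 inhibition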
Target sequence (P49798 whole entry, looked up): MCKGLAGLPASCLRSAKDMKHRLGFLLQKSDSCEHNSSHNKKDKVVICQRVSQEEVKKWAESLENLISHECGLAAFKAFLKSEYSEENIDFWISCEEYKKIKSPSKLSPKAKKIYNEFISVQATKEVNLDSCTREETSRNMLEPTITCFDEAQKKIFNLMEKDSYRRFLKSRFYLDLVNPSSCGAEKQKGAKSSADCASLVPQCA
MrgX1 allo act: positive allosteric modulators of MrgX1, primary screen, HEK293 cells, Fluo-4 calcium flux | FDSS; hits give high values | B-score at 10 µM | 310,000 tested, 0.63% active | AID 588675, 2011;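 active means plate-corrected calcium response at least 3 library SD above typical, normal starting fluorescence, not activating the receptor alone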;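 further: compound read alongside a low EC10 to EC30 dose of BAM8-22 agonist; peak minus trough fluorescence over baseline measured at the second addition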
Target sequence (Q96LB2 whole entry, looked up): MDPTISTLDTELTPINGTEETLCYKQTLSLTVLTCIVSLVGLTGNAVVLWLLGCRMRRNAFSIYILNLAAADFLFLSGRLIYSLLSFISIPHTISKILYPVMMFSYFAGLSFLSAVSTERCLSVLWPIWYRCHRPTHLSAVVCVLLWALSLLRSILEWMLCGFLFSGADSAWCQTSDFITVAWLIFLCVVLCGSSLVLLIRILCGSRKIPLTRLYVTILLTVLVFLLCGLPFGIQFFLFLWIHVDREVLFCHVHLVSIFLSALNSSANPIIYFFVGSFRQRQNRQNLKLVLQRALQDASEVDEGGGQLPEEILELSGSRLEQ
RGS4 act: RGS4 potentiators or activators, primary screen, cell-based, HEK293 M3R inducible RGS4, calcium flux. carbachol calcium flux Fluo4; hits give low values. 310,000 tested, 0.92% active. B-score at 10 µM;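 active means B-score of the integrated calcium signal more than 4 SD below the library mean, with starting fluorescence not abnormally high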;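 further: negative B-score means reduced calcium response which marks RGS4 activation or potentiation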
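System – HEK293 FlpIn-TREx cells, stable M3R, doxycycline-inducible RGS4 · Reagent – ECmax carbachol challenge · Times – compound preincubation 20 min at room temperature before agonist · Technique – Fluo4 fluorescence kinetic imaging of calcium · Measure – B score of integrated Fluo4 ratio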
MrgX1 ag: agonists of human MrgX1 receptor, primary screen, HEK293 cells, Fluo-4 calcium flux. Mas-related G-protein coupled receptor member X1 (Homo sapiens), Q96LB2. Fluo-4 calcium fluorescence, agonist mode; hits give high values. B-score at 10 µM. 310,000 tested, 0.44% active. AID 588627, 2011;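 active means calcium response B-score plate-corrected fluorescence ratio at least 3 library SD, with starting fluorescence B-score inside 5 SD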
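Material: MrgX1-expressing HEK293 cells; input: 15,000 cells per well; doses: test compound given as first of three sequential additions; schedule: overnight plating before 1 h dye loading; technique: Fluo-4 NW calcium-flux fluorescence, kinetic read; evaluation: baseline-normalised fluorescence change ratio, B-scored; control set: plate-wise positive and negative controls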
Lipid droplet: inhibitors of hepatocyte lipid droplet formation, primary screen, imaging, high-throughput imaging, BODIPY stain; AML12 mouse hepatocytes, oleate lipid droplets; inhibition, % at 6.5 µM; 240,000 tested, 0.4% active; AID 1656, 2009;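 active means lipid droplet intensity inhibited by at least 50%, with more than 500 cells counted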
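Assay system: AML12 mouse liver cells | Compound: 6.5 µM single-point dosing | Schedule: Overnight exposure | Technique: Fluorescence imaging, 20x objective, two fields per well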
MrgX1 antagonist: antagonists of human MrgX1 receptor, primary screen, HEK293 cells, Fluo-4 calcium flux; Mas-related G-protein coupled receptor member X1 (Homo sapiens), Q96LB2; BAM8-22 antagonism; hits give low values; B-score at 10 µM; 310,000 tested, 1.3% active; AID 588676, 2011;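 active means calcium-response B-score plate-corrected more than 3 library SD below zero, starting fluorescence within 5 deviations, no agonist response on first addition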;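 further: peak minus trough fluorescence over baseline after final BAM8-22 challenge near maximal dose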
Lipid drop inh: hepatocyte lipid droplet accumulation inhibitors, confirmation, imaging, AML12 mouse hepatocytes, single concentration, high-content; shares compounds with Lipid droplet; 870 tested, 65% active; AID 463183, 2010; BODIPY lipid droplet imaging; droplets induced with 100 µM oleic acid; inhibition, % at 5.2 µM;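 active means inhibition of lipid droplet metric at least 50%, with more than 300 cells in each of four replicates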
AML12 cytotox: AML12 hepatocyte cytotoxicity, counter-screen for hepatic lipid droplet formation project, imaging, DAPI nuclear morphology imaging | shares compounds with Lipid droplet | AML12 mouse hepatocytes; hits give high values; cells fed 100 µM oleate overnight | z-score at 5 µM | 870 tested, 3% active | AID 463200, 2010; in the data active means z-score above about 6.3;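 further: compound exposure lasted overnight at 37 °C before fixation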
AML12 tox ATP: AML12 hepatocyte cytotoxicity, confirmation, cytotoxicity control for hepatic lipid droplet formation project, cell-based, single concentration; cytotoxicity, % at 50 µM; shares compounds with Lipid droplet; 530 tested, under 10 active; AID 463219, 2010; AML12 mouse hepatocyte viability, ATP luminescence; cells loaded with 100 µM oleic acid;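 active means cytotoxicity above 50% in each of four replicates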;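 further: compound exposure lasted overnight at 37 °C before the ATP read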
Each line names hits and unclear results; the compound was inactive in the other large screens (follow-up assays come after a bar, where shown). Rows were chosen to be rich in hits. Some 3.8% of all compounds tested hit in one or more screens of this group.

CCCCCCCCn1ccc(=N)cc1	none
Cc1ccc(CNC(=O)c2ccc([N+](=O)[O-])o2)cc1	none (no result: Lipid droplet)
O=C(Nc1ccc(C2=NCCN2)cc1)c1ccc(Cl)c(C(=O)Nc2ccc(C3=NCCN3)cc2)c1	none
CCOC(=O)c1ccc(NC(=O)CCOc2ccc(C)cc2)cc1	Lipid droplet 66 | Lipid drop inh 90 | AML12 cytotox inactive | AML12 tox ATP inactive
N#C/C(=C\c1ccc(-c2ccccc2[N+](=O)[O-])o1)C(=O)Nc1nc(-c2cccs2)cs1	Lipid droplet 72 | Lipid drop inh 101 | AML12 cytotox inactive | AML12 tox ATP inactive
CN1C(=O)C(CC(=O)NCCc2ccccc2)N(NC(=O)c2ccc(Cl)cc2)C1=S (configuration not stated)	none
Cc1cccc(C(C(=O)NC2CCCC2)N(C(=O)c2csnn2)C2CCCC2)c1 (configuration not stated)	Lipid droplet 77 | Lipid drop inh 74 | AML12 cytotox inactive | AML12 tox ATP inactive
CCOc1ccc(CCNC(=O)Cn2nc(C)c3c(C)n(-c4ccccc4)nc3c2=O)cc1OCC	Lipid droplet 91 | Lipid drop inh 93 | AML12 cytotox inactive | AML12 tox ATP inactive
CCCOC(=O)Cn1cnc2scc(-c3ccc(C)cc3)c2c1=O	none
CCOCCCNC(=S)N(CCN(CC)CC)Cc1cc2cc3c(cc2[nH]c1=O)OCCO3	none
CCn1c(=O)c2cc(C(=O)NCCC(C)C)sc2c2ccccc21	Lipid droplet 54 | Lipid drop inh 92 | AML12 cytotox inactive | AML12 tox ATP inactive
C#CCN(C#N)c1nc(NCC)nc(NC(C)C)n1	none
Cc1ccc(-n2cccc2/C=C2/NC(=O)N(CC(=O)Nc3cccc(C)c3)C2=O)cc1	Lipid droplet 90 | Lipid drop inh 110 | AML12 cytotox inactive | AML12 tox ATP inactive
CN(CC(=O)Nc1cccc(F)c1)C(=O)c1cn(-c2ccccc2)nc1-c1ccccc1	none
O=C(O)COc1ccccc1/C=N/NC(=O)CSc1nnc(-c2ccc(Cl)cc2)n1C1CCCCC1	none
COCc1ccc(C(=O)NC2CCCc3c2cnn3-c2ccc(C)c(C)c2)o1 (configuration not stated)	Lipid droplet 61 | Lipid drop inh 100 | AML12 cytotox inactive | AML12 tox ATP inactive
N=C1S/C(=C\c2ccco2)C(=O)N1c1ccc2c(c1)OCO2	none
Cc1ccc(C(=O)CSc2nnc(-c3ccco3)n2CC2CCCO2)cc1 (configuration not stated)	none
COc1ccc(CCNC(=O)Cc2cccc(C(F)(F)F)c2)cc1OC	Lipid droplet 64 | Lipid drop inh 84 | AML12 cytotox inactive | AML12 tox ATP inactive
CCOc1ccc(CCNC(=O)COC(=O)c2cc([N+](=O)[O-])ccc2N2CCOCC2)cc1OCC	Lipid droplet 68 | Lipid drop inh 103 | AML12 cytotox inactive | AML12 tox ATP inactive
CC/C(=N/Nc1ccccc1Cl)c1cnnc(-c2ccccc2)n1	Lipid droplet 56 | Lipid drop inh 75 | AML12 cytotox inactive | AML12 tox ATP inactive
CCC(C)(C)NC(=O)C(c1ccc(OC)cc1)N(Cc1cccs1)C(=O)CCC(=O)Nc1cc(C)on1 (configuration not stated)	Lipid droplet 78 (no result: RGS4 block, RGS4 act) | Lipid drop inh 102 | AML12 cytotox inactive | AML12 tox ATP inactive
c1cc2c3c(cccc3c1)NC1(CCC3(CC1)Nc1cccc4cccc(c14)N3)N2	MrgX1 allo act 7, RGS4 act -8.2, Lipid droplet 51 | Lipid drop inh inactive | AML12 cytotox inactive
COc1ccc(NC(=O)/C(C#N)=C/c2ccc(OCCN3CCOCC3)c(OC)c2)c(OC)c1	none
Nc1ccc2nc(Cc3ccccc3)[nH]c2c1	Lipid droplet 54 | Lipid drop inh inactive | AML12 cytotox inactive
COc1ccc(OC2CCN(S(=O)(=O)c3ccccc3)CC2)cc1	none
O=C(NC1CCCc2c1cnn2-c1ccccc1F)c1ccccn1 (configuration not stated)	Lipid droplet 71 | Lipid drop inh 88 | AML12 cytotox inactive | AML12 tox ATP inactive
CCCOC(=O)c1ccc(NC(=O)c2ccc(Br)o2)cc1	Lipid droplet 74 | Lipid drop inh 82 | AML12 cytotox inactive | AML12 tox ATP inactive
Cc1cccc(NC(=O)CSc2nnc(C)c(=O)n2N)c1	Lipid droplet 56 | Lipid drop inh inactive | AML12 cytotox inactive | AML12 tox ATP inactive
Cc1cc(Cl)ccc1NC(=S)NCCC(c1ccccc1)c1ccccc1	none
COc1ccc(CC(=O)Nc2oc(-c3ccccc3)c(-c3ccccc3)c2C#N)cc1OC	Lipid droplet 97 | Lipid drop inh 110 | AML12 cytotox inactive | AML12 tox ATP inactive
NS(=O)(=O)c1ccc(CNC(=S)NC2CC2)cc1	none
Cc1cc(C)c(C(=O)NC2CCCc3c2cnn3-c2cccc(C)c2C)o1 (configuration not stated)	Lipid droplet 81 | Lipid drop inh 105 | AML12 cytotox inactive | AML12 tox ATP inactive
Cc1cc(NC(=O)c2cccc3ccccc23)cc(C)c1OCC(=O)N1CCOCC1	Lipid droplet 61 | Lipid drop inh 88 | AML12 cytotox inactive | AML12 tox ATP inactive
CCOc1cc(/C=N/NC(=O)c2ccncc2)ccc1OC(=O)c1ccco1	none
COc1ccc(N=Nc2ccc3ccccc3c2)c(O)c1	none
COc1cccc(N=Nc2ccc3ccccc3c2O)c1	Lipid droplet 75 | Lipid drop inh inactive | AML12 cytotox inactive | AML12 tox ATP 61

Compound activity from PubChem BioAssay.
